Results: ChEMBL document CHEMBL4765247, “Novel mouse GABA uptake inhibitors with enhanced inhibitory activity toward mGAT3/4 and their effect on pain threshold in mice” (Eur J Med Chem, 2020)
Each block holds one compound with its values, some of them ahead of it. The source made the active and inactive calls.

Legend:
[1] = biological target: Betaine/GABA transporter BGT1 (Mus musculus, Slc6a12); test: Inhibition of mouse GAT2 expressed in HEK293 cell line assessed as inhibition of [3H]GABA uptake measured after 35 mins by liquid scintillation method
[2] = biological target: GABA transporter 3 (Mus musculus, Slc6a13); test: Inhibition of mouse GAT3 expressed in HEK293 cell line assessed as inhibition of [3H]GABA uptake measured after 35 mins by liquid scintillation method
[3] = Lipophilicity, logP of the compound by UPLC-MS method; format: physicochemical; details: octanol/water; read-out: logP
Summary of the method: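 LogP measured by UPLC on a BEH C18 column (2.1 × 100 mm, 1.7 µm, with C18 pre-column) coupled to an ESI tandem quadrupole MS. The method was calibrated with reference compounds of established logP values.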

[4] = biological target: T1, Sodium- and chloride-dependent GABA transporter 1 (Mus musculus, UniProt P31648); test: Inhibition of mouse GAT1 expressed in HEK293 cell line assessed as inhibition of [3H]GABA uptake measured after 35 mins by liquid scintillation method; format: cell-based
Summary of the method: (§1)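 Otherwise, the remaining uptake at 100 µM is reported as a percentage. Values without SEM come from a single triplicate experiment.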

GABA transporter 4 [5] = biological target: T2, GABA transporter 4 (Mus musculus, UniProt P31650); test: Inhibition of mouse GAT4 expressed in HEK293 cell line assessed as inhibition of [3H]GABA uptake measured after 35 mins by liquid scintillation method; format: cell-based
T2 sequence (P31650 whole entry): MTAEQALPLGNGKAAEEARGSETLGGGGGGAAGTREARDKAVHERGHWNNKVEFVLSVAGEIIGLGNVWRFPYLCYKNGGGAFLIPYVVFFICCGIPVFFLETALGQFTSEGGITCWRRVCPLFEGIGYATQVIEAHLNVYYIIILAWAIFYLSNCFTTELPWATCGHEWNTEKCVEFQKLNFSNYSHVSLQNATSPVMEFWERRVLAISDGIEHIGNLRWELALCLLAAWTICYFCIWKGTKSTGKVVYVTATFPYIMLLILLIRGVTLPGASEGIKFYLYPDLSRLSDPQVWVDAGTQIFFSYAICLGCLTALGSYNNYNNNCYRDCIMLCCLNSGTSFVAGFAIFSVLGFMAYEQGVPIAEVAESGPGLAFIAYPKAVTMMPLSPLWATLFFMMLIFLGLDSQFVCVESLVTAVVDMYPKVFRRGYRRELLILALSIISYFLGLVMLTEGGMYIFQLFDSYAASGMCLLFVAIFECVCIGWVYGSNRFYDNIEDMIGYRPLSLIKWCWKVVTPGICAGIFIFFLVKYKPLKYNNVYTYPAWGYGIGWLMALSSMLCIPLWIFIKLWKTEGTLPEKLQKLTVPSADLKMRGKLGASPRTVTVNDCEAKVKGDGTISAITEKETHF
Summary of the method: as §1

[6] = biological target: T1, Sodium- and chloride-dependent GABA transporter 1; test: Displacement of unlabelled NO711 from mouse GAT1 expressed in HEK293 cells measured after 40 mins of incubation by LC-ESI-MS-MS method
Mus musculus [7] = test: Antihyperalgesic activity in oxaliplatin-induced […] acute neuropathy pain Albino Swiss mouse model assessed as reduction in cold allodynia at 10 mg/kg, ip administered after 3 hrs of oxaliplatin stimulation by cold plate method; format: functional, organism-based
Summary of the method: (§2)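 For cold allodynia, oxaliplatin-treated mice were placed on a cold plate in the acute and late phases of neuropathy after i.p. dosing. The readout was mean latency to pain reaction (n=7-10). Results are mean ± SEM, analysed by one-way ANOVA with Tukey's post hoc test against non-neuropathic controls.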

Mus musculus [8] = test: Antiallodynic activity in oxaliplatin-induced […] neuropathy pain Albino Swiss mouse model assessed as reduced acute-phase tactile allodynia at 30 mg/kg, ip administered after 3 hrs of oxaliplatin stimulation and measured after 1 hr by von Frey test; format: functional, organism-based
Summary of the method: (§3)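 Oxaliplatin-induced peripheral neuropathy in mice was tested in the acute and late phases. Compounds were given i.p. and tactile allodynia was read 1 h later by von Frey as the mean force to elicit paw withdrawal (n=7-10). Results are mean ± SEM, analysed by one-way ANOVA with Tukey's test against pre-drug force and non-neuropathic controls.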

Mus musculus [9] = test: Antihyperalgesic activity in oxaliplatin-induced […] late neuropathy pain Albino Swiss mouse model assessed as reduction in cold allodynia at 30 mg/kg, ip administered after 7 days of oxaliplatin stimulation by cold plate method; format: functional, organism-based
Summary of the method: as §2

Mus musculus [10] = test: Antiallodynic activity in oxaliplatin-induced […] neuropathy pain Albino Swiss mouse model assessed as reduced late-phase tactile allodynia at 30 mg/kg, ip administered after 7 days of oxaliplatin stimulation by van Frey test; format: functional, organism-based
Summary of the method: as §3

[11] = biological target: Sodium- and chloride-dependent GABA transporter 1 (Mus musculus) (UniProt P31648); test: Displacement of [3H]NO711 from mouse GAT1 expressed in HEK293 cells at 100 uM measured after 40 mins of incubation by LC-ESI-MS-MS method; format: cell-based; details: in the assay text read “NO711” for “[3H]NO711”
Summary of the method: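 Competitive MS Binding Assay for mGAT1 using NO-711 as a nonlabeled marker, quantified by LC–ESI–MS–MS. Compounds were screened at 100 µM. […] Otherwise, the percentage of remaining binding at 100 µM is given.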

Mus musculus [12] = test: Antihyperalgesic activity in oxaliplatin-induced […] late neuropathy pain Albino Swiss mouse model assessed as reduction in cold allodynia at 10 mg/kg, ip administered after 7 days of oxaliplatin stimulation by cold plate method; format: functional, organism-based
Summary of the method: as §2

Mus musculus [13] = test: Antiallodynic activity in STZ-induced diabetic neuropathy pain Albino Swiss mouse model assessed as reduced tactile allodynia at 10 mg/kg, ip administered after 3 weeks of STZ stimulation and measured after 1 hr by von Frey test; format: functional, organism-based
Summary of the method: (§4)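 STZ given i.p. to induce type I diabetes in mice. About 3 weeks (21 days) later, test doses of 5, 10 and 30 mg/kg were given i.p. Von Frey tactile allodynia was read 1 h after dosing as the mean force needed to elicit paw withdrawal (n=10). Results are mean ± SEM, analysed by one-way ANOVA with Tukey's test against pre-drug force and normoglycemic controls.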

Mus musculus [14] = test: Antiallodynic activity in oxaliplatin-induced peripheral neuropathy pain Albino Swiss mouse model assessed as reduced acute-phase tactile allodynia at 10 mg/kg, ip administered after 3 hrs of oxaliplatin stimulation and measured after 1 hr by von Frey test
Mus musculus [15] = test: Antiallodynic activity in STZ-induced diabetic neuropathy pain Albino Swiss mouse model assessed as reduced tactile allodynia at 5 mg/kg, ip administered after 3 weeks of STZ stimulation and measured after 1 hr by von Frey test; format: functional, organism-based
Summary of the method: as §4

Mus musculus [16] = test: Antihyperalgesic activity in STZ-induced diabetic neuropathy pain Albino Swiss mouse model assessed as reduced heat nociceptive threshold at 30 mg/kg, ip administered after 3 weeks of STZ stimulation and measured after 1 hr by hot plate method; format: functional, organism-based
Summary of the method: (§5)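 Heat hyperalgesia in STZ-diabetic neuropathic mice (3 weeks after i.p. STZ) was measured on a hot plate 1 h after i.p. dosing. The readout was latency to pain reaction, comparing pre-drug and post-drug values (n=9-10). Results are mean ± SEM, analysed by one-way ANOVA with Tukey's post hoc test against normoglycemic controls.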

Mus musculus [17] = test: Antiallodynic activity in STZ-induced diabetic neuropathy pain Albino Swiss mouse model assessed as reduced tactile allodynia at 30 mg/kg, ip administered after 3 weeks of STZ stimulation and measured after 1 hr by von Frey test; format: functional, organism-based
Summary of the method: as §4

Mus musculus [18] = test: Antiallodynic activity in oxaliplatin-induced peripheral neuropathy pain Albino Swiss mouse model assessed as reduced late-phase tactile allodynia at 30 mg/kg, ip administered after […] of oxaliplatin stimulation and measured after 1 hr by van Frey test
Mus musculus [19] = test: Antihyperalgesic activity in STZ-induced diabetic neuropathy pain Albino Swiss mouse model assessed as reduced heat nociceptive threshold at 10 mg/kg, ip administered after 3 weeks of STZ stimulation and measured after 1 hr by hot plate method; format: functional, organism-based
Summary of the method: as §5

Mus musculus [20] = test: Antihyperalgesic activity in oxaliplatin-induced […] acute neuropathy pain Albino Swiss mouse model assessed as reduction in cold allodynia at 30 mg/kg, ip administered after 3 hrs of oxaliplatin stimulation by cold plate method; format: functional, organism-based
Summary of the method: as §2

[21] = biological target: Sodium- and chloride-dependent GABA transporter 1 (Mus musculus) (UniProt P31648); test: Inhibition of mouse GAT1 expressed in HEK293 cell line assessed as inhibition of [3H]GABA uptake at 100 uM measured after 35 mins by liquid scintillation method; values are per cent of control
[22] = system: BGT1 (Mus musculus, Slc6a12); test: Inhibition of mouse GAT2 expressed in HEK293 cell line assessed as residual [3H]GABA uptake at 100 uM measured after 35 mins by liquid scintillation method
[23] = biological target: T1, Sodium- and chloride-dependent GABA transporter 1; test: Inhibition of mouse GTA 1 receptor
GABA transporter 4 [24] = biological target: T2, GABA transporter 4; test: Inhibition of mouse GTA4 receptor
GABA transporter 3 = biological target: T3, GABA transporter 3 (Mus musculus, UniProt P31649); test: Inhibition of mouse GTA 3 receptor
T3 sequence (P31649 whole entry): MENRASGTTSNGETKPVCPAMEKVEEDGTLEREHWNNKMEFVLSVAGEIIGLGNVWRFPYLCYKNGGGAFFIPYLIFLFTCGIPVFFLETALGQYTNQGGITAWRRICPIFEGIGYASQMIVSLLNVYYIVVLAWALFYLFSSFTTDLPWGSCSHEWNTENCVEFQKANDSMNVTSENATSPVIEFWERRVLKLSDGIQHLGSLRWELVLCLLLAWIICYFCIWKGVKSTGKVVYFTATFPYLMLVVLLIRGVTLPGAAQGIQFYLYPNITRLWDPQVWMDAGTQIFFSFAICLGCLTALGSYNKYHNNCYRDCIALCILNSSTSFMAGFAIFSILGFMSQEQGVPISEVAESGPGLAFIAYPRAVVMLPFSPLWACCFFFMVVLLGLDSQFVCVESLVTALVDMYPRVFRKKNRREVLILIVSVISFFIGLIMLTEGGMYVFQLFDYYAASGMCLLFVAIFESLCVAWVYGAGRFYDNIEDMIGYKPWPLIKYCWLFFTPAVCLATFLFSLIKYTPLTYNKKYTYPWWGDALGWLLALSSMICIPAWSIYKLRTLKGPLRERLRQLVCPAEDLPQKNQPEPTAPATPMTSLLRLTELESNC

Structure (SMILES): COc1ccc(C(OCCN2CCC[C@H](C(=O)O)C2)(c2ccc(OC)cc2)c2ccc(OC)cc2C)cc1
pIC50 [1]: 4.12 | pIC50 [2]: 4.85

Structure (SMILES): Cc1ccsc1C(=CCCN(C)C(CO)C(=O)NCc1ccc(F)cc1)c1sccc1C (configuration not stated)
logP [3]: 6.45 | IC50 [4]: 15.1 µM | IC50 (GABA transporter 4 [5]): 17 µM | Ki [6]: 51.3 µM

Structure (SMILES): Cc1ccsc1C(=CCCN(C)C(CCO)C(=O)NCc1ccccc1Cl)c1sccc1C (configuration not stated)
logP [3]: 6.23 | Activity (Mus musculus [7]): inactive | Activity (Mus musculus [8]): Active | Activity (Mus musculus [9]): inactive | Activity (Mus musculus [10]): Active | residual activity [11]: 77% | IC50 [4]: 13.8 µM | Activity (Mus musculus [12]): inactive | IC50 (GABA transporter 4 [5]): 5.75 µM | Activity (Mus musculus [13]): Active | Activity (Mus musculus [14]): Active | Activity (Mus musculus [15]): inactive | Activity (Mus musculus [16]): inactive | Activity (Mus musculus [17]): Active | Activity (Mus musculus [18]): Active | Activity (Mus musculus [19]): inactive | Activity (Mus musculus [20]): inactive

Structure (SMILES): Cc1ccsc1C(=CCCN(C)C(CO)C(=O)NCc1ccc(Cl)cc1)c1sccc1C (configuration not stated)
logP [3]: 6.47 | Activity (Mus musculus [8]): Active | Activity (Mus musculus [9]): inactive | Activity (Mus musculus [10]): Active | residual activity [11]: 66% | IC50 [4]: 20.4 µM | IC50 (GABA transporter 4 [5]): 9.55 µM | Activity (Mus musculus [13]): inactive | Activity (Mus musculus [15]): inactive | Activity (Mus musculus [16]): inactive | Activity (Mus musculus [17]): Active | Activity (Mus musculus [19]): inactive | Activity (Mus musculus [20]): inactive

Structure (SMILES): Cc1ccsc1C(=CCCN(C)C(CCO)C(=O)N1CCOCC1)c1sccc1C (configuration not stated)
logP [3]: 4.75 | residual activity [11]: 84% | residual activity [21]: 57% | IC50 (GABA transporter 4 [5]): 33.1 µM | residual activity [22]: 76%

The remaining lines, values ahead:

IC50 [4]: 20 µM | IC50 (GABA transporter 4 [5]): 9.55 µM | Ki [6]: 38.9 µM
Structure (SMILES): Cc1ccc(CNC(=O)C(CO)N(C)CCC=C(c2sccc2C)c2sccc2C)cc1 (configuration not stated)

Ki [6]: 38 µM
Structure (SMILES): Cc1ccsc1C(=CCCN(C)[C@@H](CCO)C(=O)NCc1ccccc1Cl)c1sccc1C

residual activity [11]: 96% | residual activity [21]: 61% | IC50 (GABA transporter 4 [5]): 77.6 µM | residual activity [22]: 65%
Structure (SMILES): Cc1ccsc1C(=CCCN(C)C(CO)C(=O)NCc1ccccc1Cl)c1sccc1C (configuration not stated)

IC50 [23]: > 1000 µM | IC50 (GABA transporter 4 [24]): 6.31 µM | IC50 (GABA transporter 3): 182 µM
Structure (SMILES): O=C1Nc2ccc(-c3cccs3)cc2C1=O
